# Test results from ChEMBL document CHEMBL5705905, “Pharmacological targeting of kinases MST1 and MST2 augments tissue repair and regeneration” (Sci Transl Med, 2016).
# Assays:
# [1] = biological target: Serine/threonine-protein kinase 10 (Homo sapiens) (UniProt O94804); test: Inhibition of LOK (unknown origin) assessed as remaining activity at 1 uM by Kinome scan method relative to control
# [2] = biological target: Protein-tyrosine kinase 6 (Homo sapiens) (UniProt Q13882); test: Inhibition of BRK (unknown origin) assessed as remaining activity at 1 uM by Kinome scan method relative to control
# Procedure, shortened: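 Active-site-dependent competition-binding (KINOMEscan) panel of 468 kinases, test compound at 1 μM (from a 10 mM DMSO stock). Read-out is ctrl% = (test signal − positive control signal)/(negative control signal − positive control signal) × 100. DMSO is the negative control (100%) and a control compound is the positive control (0%). Lower ctrl% means tighter binding.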
# [3] = Tmax in male Sprague-Dawley rat at 10 mg/kg, po measured for 24 hrs by LC-MS/MS analysis; assay type: ADME, organism-based; details: in vivo
# [4] = biological target: Interleukin-1 receptor-associated kinase 1 (Homo sapiens) (UniProt P51617); test: Inhibition of IRAK1 (unknown origin) assessed as remaining activity at 1 uM by Kinome scan method relative to control
# [5] = biological target: Serine/threonine-protein kinase OSR1 (Homo sapiens) (UniProt O95747); test: Inhibition of OSR1 (unknown origin) assessed as remaining activity at 1 uM by Kinome scan method relative to control
# Serine/threonine-protein kinase OSR1 (Homo sapiens), sequence (O95747 2-527 limits assumed): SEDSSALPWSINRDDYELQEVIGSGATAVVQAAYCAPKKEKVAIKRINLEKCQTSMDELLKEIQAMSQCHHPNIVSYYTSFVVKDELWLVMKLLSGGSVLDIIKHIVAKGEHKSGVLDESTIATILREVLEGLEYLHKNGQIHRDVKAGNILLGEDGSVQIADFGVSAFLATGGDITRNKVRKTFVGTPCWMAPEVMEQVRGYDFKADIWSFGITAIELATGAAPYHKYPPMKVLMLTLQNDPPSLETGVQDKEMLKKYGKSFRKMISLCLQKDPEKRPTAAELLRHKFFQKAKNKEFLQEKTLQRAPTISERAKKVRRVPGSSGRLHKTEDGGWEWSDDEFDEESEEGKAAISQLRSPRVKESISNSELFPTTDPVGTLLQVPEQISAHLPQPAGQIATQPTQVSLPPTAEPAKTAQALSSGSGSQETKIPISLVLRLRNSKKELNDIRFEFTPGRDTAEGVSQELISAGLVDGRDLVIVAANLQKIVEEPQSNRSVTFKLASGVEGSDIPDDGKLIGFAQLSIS
# [6] = biological target: Dual specificity protein kinase CLK2 (Homo sapiens) (UniProt P49760); test: Inhibition of CLK2 (unknown origin) assessed as remaining activity at 1 uM by Kinome scan method relative to control
# Procedure, shortened: (§1)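 Active-site-dependent competition-binding profiling (KINOMEscan) at 1 μM against a 468-kinase panel; compound supplied from a 10 mM DMSO stock. Read-out is ctrl% = (test signal − positive control signal)/(negative control signal − positive control signal) × 100. DMSO is the negative control (100%) and a control compound the positive control (0%). Lower ctrl% means tighter binding.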
# [7] = biological target: Calcium/calmodulin-dependent protein kinase type 1G (Homo sapiens) (UniProt Q96NX5); test: Inhibition of CAMK1G (unknown origin) assessed as remaining activity at 1 uM by Kinome scan method relative to control; procedure, shortened: as §1
# [8] = biological target: Myosin-IIIb (Homo sapiens) (UniProt Q8WXR4); test: Inhibition of MYO3B (unknown origin) assessed as remaining activity at 1 uM by Kinome scan method relative to control
# Myosin-IIIb (Homo sapiens), sequence (Q8WXR4 whole entry): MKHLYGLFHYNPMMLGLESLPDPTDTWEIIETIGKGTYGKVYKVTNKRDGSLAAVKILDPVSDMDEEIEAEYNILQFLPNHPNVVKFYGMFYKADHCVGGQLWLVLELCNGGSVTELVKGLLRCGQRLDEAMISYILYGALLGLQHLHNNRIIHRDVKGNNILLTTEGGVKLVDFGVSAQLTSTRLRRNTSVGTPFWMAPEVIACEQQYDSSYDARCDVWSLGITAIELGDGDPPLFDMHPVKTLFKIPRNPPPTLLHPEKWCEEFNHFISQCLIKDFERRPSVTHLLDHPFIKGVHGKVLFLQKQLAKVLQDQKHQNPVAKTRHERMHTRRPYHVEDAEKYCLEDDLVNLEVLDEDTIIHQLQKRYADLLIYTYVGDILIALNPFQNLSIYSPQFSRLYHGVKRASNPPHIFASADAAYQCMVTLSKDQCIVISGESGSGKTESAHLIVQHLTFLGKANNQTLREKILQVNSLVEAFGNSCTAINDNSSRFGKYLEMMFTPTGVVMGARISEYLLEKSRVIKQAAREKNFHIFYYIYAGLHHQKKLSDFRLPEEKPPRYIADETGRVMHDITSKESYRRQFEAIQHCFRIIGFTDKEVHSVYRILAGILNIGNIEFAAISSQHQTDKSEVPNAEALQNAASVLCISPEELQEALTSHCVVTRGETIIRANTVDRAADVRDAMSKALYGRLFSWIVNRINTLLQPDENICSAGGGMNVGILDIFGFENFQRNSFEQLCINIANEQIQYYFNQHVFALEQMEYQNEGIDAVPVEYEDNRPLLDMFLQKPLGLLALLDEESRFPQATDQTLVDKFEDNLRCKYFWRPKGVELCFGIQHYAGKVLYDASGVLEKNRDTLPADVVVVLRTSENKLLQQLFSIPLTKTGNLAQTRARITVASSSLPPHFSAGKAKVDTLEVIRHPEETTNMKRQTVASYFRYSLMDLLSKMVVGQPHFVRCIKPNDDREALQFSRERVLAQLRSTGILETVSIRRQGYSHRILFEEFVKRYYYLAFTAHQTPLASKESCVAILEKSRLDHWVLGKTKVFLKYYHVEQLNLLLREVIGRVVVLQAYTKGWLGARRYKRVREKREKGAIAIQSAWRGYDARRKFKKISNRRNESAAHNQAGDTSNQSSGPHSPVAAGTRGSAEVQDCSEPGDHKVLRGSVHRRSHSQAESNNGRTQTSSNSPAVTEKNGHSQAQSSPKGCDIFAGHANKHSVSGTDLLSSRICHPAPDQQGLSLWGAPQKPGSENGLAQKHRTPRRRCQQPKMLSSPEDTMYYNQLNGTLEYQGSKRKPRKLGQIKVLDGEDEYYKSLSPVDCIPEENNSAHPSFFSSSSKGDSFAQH
# [9] = biological target: Cyclin-dependent kinase-like 2 (Homo sapiens) (UniProt Q92772); test: Inhibition of CDKL2 (unknown origin) assessed as remaining activity at 1 uM by Kinome scan method relative to control; procedure, shortened: as §1
# [10] = biological target: Dual specificity testis-specific protein kinase 1 (Homo sapiens) (UniProt Q15569); test: Inhibition of TESK1 (unknown origin) assessed as remaining activity at 1 uM by Kinome scan method relative to control
# [11] = biological target: Mast/stem cell growth factor receptor Kit (Homo sapiens) (UniProt P10721); test: Inhibition of KIT (unknown origin) assessed as remaining activity at 1 uM by Kinome scan method relative to control
# Mast/stem cell growth factor receptor Kit (Homo sapiens), sequence (P10721 whole entry): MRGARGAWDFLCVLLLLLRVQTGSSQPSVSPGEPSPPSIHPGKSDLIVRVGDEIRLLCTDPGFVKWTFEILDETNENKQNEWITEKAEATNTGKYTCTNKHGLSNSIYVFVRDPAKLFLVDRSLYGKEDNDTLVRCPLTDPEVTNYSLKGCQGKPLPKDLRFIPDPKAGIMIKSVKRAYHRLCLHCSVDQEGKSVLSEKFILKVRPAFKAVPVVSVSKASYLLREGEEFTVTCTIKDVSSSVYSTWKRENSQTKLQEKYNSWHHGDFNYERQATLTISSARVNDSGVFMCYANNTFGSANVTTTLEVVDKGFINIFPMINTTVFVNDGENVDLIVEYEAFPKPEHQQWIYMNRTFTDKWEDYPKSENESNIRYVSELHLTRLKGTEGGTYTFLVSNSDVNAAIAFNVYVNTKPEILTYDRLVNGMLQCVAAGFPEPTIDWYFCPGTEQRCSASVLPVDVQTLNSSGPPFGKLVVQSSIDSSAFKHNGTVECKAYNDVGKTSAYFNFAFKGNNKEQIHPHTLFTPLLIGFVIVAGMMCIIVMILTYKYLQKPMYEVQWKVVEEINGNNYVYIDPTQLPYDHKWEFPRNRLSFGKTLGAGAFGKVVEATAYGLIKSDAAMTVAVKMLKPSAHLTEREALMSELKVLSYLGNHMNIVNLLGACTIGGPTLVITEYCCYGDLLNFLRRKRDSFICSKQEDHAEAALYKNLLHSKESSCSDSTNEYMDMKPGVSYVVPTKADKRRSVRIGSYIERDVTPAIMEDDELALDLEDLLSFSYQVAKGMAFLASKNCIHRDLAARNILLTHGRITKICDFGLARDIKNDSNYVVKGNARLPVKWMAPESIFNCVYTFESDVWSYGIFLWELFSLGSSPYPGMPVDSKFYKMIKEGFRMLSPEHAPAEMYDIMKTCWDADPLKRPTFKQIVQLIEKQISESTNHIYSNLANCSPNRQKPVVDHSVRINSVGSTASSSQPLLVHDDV
# [12] = biological target: Dual specificity mitogen-activated protein kinase kinase 1 (Homo sapiens) (UniProt Q02750); test: Inhibition of MEK1 (unknown origin) assessed as remaining activity at 1 uM by Kinome scan method relative to control
# Dual specificity mitogen-activated protein kinase kinase 1 (Homo sapiens), sequence (Q02750 whole entry): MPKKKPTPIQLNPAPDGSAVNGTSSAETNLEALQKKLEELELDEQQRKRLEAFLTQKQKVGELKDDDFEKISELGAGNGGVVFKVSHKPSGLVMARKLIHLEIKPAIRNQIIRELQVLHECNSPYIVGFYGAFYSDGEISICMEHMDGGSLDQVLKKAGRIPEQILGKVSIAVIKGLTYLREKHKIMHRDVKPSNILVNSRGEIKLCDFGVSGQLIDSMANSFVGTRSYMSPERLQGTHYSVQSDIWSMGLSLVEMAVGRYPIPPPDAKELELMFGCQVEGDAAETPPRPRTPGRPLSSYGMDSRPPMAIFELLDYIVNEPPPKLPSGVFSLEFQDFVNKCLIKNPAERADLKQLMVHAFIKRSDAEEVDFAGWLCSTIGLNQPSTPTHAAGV
# [13] = system: Epidermal growth factor receptor (Homo sapiens), P00533 [UNDEFINED MUTATION]; test: Inhibition of EGFR L747-E749del/A750P mutant (unknown origin) assessed as remaining activity at 1 uM by Kinome scan method relative to control
# [14] = biological target: Tyrosine-protein kinase Fer (Homo sapiens) (UniProt P16591); test: Inhibition of FER (unknown origin) assessed as remaining activity at 1 uM by Kinome scan method relative to control
# HepG2 [15] = test: Induction of apoptosis in human HepG2 cells overexpressing MST2 assessed as early apoptosis cells at 3 uM by annexinV staining (Rvb =13.6 %); assay type: functional
# [16] = biological target: Death-associated protein kinase 2 (Homo sapiens) (UniProt Q9UIK4); test: Inhibition of DAPK2 (unknown origin) assessed as remaining activity at 1 uM by Kinome scan method relative to control; procedure, shortened: as §1
# [17] = biological target: Serine/threonine-protein kinase VRK2 (Homo sapiens) (UniProt Q86Y07); test: Inhibition of VRK2 (unknown origin) assessed as remaining activity at 1 uM by Kinome scan method relative to control
# Serine/threonine-protein kinase VRK2 (Homo sapiens), sequence (Q86Y07 whole entry): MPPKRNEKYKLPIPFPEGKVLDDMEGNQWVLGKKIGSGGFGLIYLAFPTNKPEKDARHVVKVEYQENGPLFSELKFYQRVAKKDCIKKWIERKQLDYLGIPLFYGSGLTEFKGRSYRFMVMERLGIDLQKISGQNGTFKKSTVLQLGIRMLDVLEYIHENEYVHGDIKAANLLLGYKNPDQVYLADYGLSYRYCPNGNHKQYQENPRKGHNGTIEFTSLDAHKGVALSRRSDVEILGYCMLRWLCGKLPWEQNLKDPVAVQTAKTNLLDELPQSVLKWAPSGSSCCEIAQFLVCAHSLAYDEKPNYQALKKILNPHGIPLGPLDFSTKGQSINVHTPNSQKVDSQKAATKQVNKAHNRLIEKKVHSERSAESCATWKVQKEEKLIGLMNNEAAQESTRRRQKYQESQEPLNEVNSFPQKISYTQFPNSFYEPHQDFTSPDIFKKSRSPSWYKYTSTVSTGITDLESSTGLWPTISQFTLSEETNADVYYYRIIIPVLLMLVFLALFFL
# [18] = biological target: Receptor-interacting serine/threonine-protein kinase 4 (Homo sapiens) (UniProt P57078); test: Inhibition of RIPK4 (unknown origin) assessed as remaining activity at 1 uM by Kinome scan method relative to control
# Receptor-interacting serine/threonine-protein kinase 4 (Homo sapiens), sequence (P57078 whole entry): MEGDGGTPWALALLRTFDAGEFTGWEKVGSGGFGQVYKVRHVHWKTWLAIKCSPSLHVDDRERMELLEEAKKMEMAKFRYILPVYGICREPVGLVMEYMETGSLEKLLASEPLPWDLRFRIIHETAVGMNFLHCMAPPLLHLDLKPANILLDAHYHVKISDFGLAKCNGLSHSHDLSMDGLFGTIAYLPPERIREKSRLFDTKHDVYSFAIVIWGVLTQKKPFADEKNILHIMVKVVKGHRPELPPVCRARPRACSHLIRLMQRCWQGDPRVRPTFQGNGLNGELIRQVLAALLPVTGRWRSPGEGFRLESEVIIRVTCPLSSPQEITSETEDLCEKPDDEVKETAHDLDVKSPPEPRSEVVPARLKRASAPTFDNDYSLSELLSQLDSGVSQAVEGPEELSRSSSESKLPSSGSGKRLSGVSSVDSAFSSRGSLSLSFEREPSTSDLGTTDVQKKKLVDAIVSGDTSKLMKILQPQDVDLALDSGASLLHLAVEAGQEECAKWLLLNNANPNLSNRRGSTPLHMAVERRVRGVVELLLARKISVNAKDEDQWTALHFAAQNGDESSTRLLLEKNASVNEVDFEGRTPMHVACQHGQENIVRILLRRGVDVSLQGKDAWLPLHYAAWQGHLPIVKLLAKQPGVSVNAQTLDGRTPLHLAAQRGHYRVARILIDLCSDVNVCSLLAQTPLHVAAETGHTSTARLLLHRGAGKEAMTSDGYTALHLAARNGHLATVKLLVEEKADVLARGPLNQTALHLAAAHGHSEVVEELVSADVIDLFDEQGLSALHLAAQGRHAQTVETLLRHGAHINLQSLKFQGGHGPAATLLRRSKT
# [19] = biological target: BDNF/NT-3 growth factors receptor (Homo sapiens) (UniProt Q16620); test: Inhibition of TRKB (unknown origin) assessed as remaining activity at 1 uM by Kinome scan method relative to control
# HepG2 [20] = test: Induction of apoptosis in human HepG2 cells overexpressing MST2 assessed as necrosis cells at 3 uM by annexinV staining (Rvb =0.24 %); assay type: functional
# [21] = system: Mast/stem cell growth factor receptor Kit (Homo sapiens), P10721 [V559D,T670I]; test: Inhibition of KIT V559D/T670I mutant (unknown origin) assessed as remaining activity at 1 uM by Kinome scan method relative to control
# Mast/stem cell growth factor receptor Kit (Homo sapiens), P10721 [V559D,T670I], sequence (P10721 whole entry V559D/T670I): as the sequence (P10721 whole entry) above, with V559D, T670I counted along it
# [22] = biological target: Serine/threonine-protein kinase STK11 (Homo sapiens) (UniProt Q15831); test: Inhibition of LKB1 (unknown origin) assessed as remaining activity at 1 uM by Kinome scan method relative to control
# Serine/threonine-protein kinase STK11 (Homo sapiens), sequence (Q15831 whole entry): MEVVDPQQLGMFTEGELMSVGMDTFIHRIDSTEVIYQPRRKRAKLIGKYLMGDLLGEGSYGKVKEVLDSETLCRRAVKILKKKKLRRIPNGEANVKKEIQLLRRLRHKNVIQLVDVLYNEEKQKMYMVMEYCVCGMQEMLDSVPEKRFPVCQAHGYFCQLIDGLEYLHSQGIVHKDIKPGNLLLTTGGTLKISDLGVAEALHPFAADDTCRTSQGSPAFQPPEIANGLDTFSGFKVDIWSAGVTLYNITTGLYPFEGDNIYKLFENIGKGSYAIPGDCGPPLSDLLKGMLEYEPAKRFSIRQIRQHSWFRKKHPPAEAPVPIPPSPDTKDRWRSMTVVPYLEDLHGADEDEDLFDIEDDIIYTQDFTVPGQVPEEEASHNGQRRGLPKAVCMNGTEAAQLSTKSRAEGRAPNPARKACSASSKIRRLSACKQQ
# [23] = biological target: T1, Serine/threonine-protein kinase 3 (Homo sapiens, UniProt Q13188); test: Inhibition of recombinant His-tagged full-length MST2 (unknown origin) expressing in Escherichia coli assessed as GST-tagged MOB1a phosphorylation level incubated for 30 mins by immunoblot analysis
# T1 sequence (Q13188 whole entry): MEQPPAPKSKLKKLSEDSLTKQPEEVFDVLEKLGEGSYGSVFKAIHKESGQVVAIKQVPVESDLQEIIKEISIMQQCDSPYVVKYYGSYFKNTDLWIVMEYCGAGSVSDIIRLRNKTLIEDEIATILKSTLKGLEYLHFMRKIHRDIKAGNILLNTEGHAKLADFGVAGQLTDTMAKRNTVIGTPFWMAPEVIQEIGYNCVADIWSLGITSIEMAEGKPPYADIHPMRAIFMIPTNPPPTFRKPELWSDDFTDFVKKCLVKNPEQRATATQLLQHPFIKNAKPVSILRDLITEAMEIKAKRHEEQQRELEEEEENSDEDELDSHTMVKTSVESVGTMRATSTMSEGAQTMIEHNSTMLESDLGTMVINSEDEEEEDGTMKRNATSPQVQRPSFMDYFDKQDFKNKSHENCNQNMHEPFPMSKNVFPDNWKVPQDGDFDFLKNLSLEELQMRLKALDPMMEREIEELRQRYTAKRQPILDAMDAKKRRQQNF
# [24] = system: Epidermal growth factor receptor (Homo sapiens), P00533 [G719C]; test: Inhibition of EGFR G719C mutant (unknown origin) assessed as remaining activity at 1 uM by Kinome scan method relative to control
compound,measurement,setting,value
CN1C(=O)c2sccc2N(C)c2nc(Nc3ccc(S(N)(=O)=O)cc3)ncc21,Activity,[1],100%
same,Activity,[2],100%
same,Tmax,[3],3 h
same,Activity,[4],51%
same,Activity,[5],81%
same,Activity,[6],71%
same,Activity,[7],100%
same,Activity,[8],100%
same,Activity,[9],97%
same,Activity,[10],80%
same,Activity,[11],100%
same,Activity,[12],91%
same,Activity,[13],100%
same,Activity,[14],100%
same,Activity,HepG2 [15],5.12%
same,Activity,[16],100%
same,Activity,[17],85%
same,Activity,[18],9.5%
same,Activity,[19],35%
same,Activity,HepG2 [20],0.27%
same,Activity,[21],88%
same,Activity,[22],96%
same,IC50,[23],38.2 nM
same,Activity,[24],78%
